Active and inactive are the calls of the source. The rule behind the calls is not given here.
Assays:
[1] = system: Plasmodium falciparum; assay: Antimalarial activity against chloroquine-sensitive Plasmodium falciparum 3D7 ring stage assessed as growth inhibition at 150 nM after 10 hrs by [3H]-hypoxanthine incorporation assay; assay type: functional, organism-based
In short: (§1)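 Synchronous 3D7 rings (~10−16 h post-invasion) or trophozoites (~24−30 h post-invasion), 0.5% parasitemia, 5% hematocrit, exposed 4, 6 or 10 h to compound or 0.04% DMSO vehicle. Cultures are washed, plated in triplicate with 0.5 μCi 3H-hypoxanthine, and incorporation is counted after ~48−72 h. Percent growth is relative to matched vehicle controls, from at least two independent experiments.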

[2] = system: Plasmodium falciparum; assay: Antimalarial activity against chloroquine-sensitive Plasmodium falciparum 3D7 ring stage assessed as growth inhibition at 75 nM after 10 hrs by [3H]-hypoxanthine incorporation assay; assay type: functional, organism-based; in short: as §1
[3] = system: Plasmodium falciparum; assay: Antimalarial activity against chloroquine-sensitive Plasmodium falciparum 3D7 trophozoite stage assessed as growth inhibition at 150 nM after 10 hrs by [3H]-hypoxanthine incorporation assay; assay type: functional, organism-based; in short: as §1
[4] = system: Plasmodium falciparum; assay: Antimalarial activity against chloroquine-sensitive Plasmodium falciparum 3D7 trophozoite stage assessed as growth inhibition at 75 nM after 10 hrs by [3H]-hypoxanthine incorporation assay; assay type: functional, organism-based; in short: as §1
[5] = system: Plasmodium berghei; assay: Antimalarial activity against chloroquine-sensitive Plasmodium berghei ANKA infected in Swiss albino mouse assessed as suppression of parasitemia at 8 mg/kg/day, ip measured on day 4 post infection by Giemsa staining relative to control; assay type: functional; settings: route intraperitoneal
[6] = system: Plasmodium berghei; assay: Antimalarial activity against chloroquine-sensitive Plasmodium berghei ANKA infected in ip dosed Swiss albino mouse assessed as suppression of parasitemia measured on day 4 post infection by Giemsa staining; assay type: functional; settings: 96 h
[7] = Selectivity index, ratio of IC50 for human HEK293 cells to IC50 for chloroquine-resistant Plasmodium falciparum Dd2; assay type: toxicity, cell-based; settings: read-out: Ratio IC50
[8] = system: Plasmodium falciparum; assay: Antimalarial activity against chloroquine-resistant Plasmodium falciparum Dd2 assessed as growth inhibition after 72 hrs by DAPI staining; assay type: functional, organism-based; settings: Dd2, 72 h
In short: (§2)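 P. falciparum 3D7 or Dd2 at 2% or 3% parasitemia, 0.3% hematocrit, exposed 72 h at 37 °C, 5% CO2. Staining with DAPI plus saponin and Triton X-100, 5 h at room temperature in the dark, then confocal imaging and automated counting of parasite spots. Percent inhibition is calculated against DMSO and 2 μM artemisinin controls.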

[9] = system: HEK293; assay: Cytotoxicity against human HEK293 cells assessed as growth inhibition after 72 hrs by Alamar blue assay; assay type: cell-based; settings: HEK293, 72 h
In short: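 HEK293 adherent cells (3000/well) were incubated with compound for 72 h at 37 °C and 5% CO2. Medium was removed, then 10% Alamar Blue was added for 5−6 h. Fluorescence was read at ex 535/em 590 nm. Inhibition was normalised to DMSO and 10 μM puromycin controls. IC50 came from nonlinear variable-slope regression of % inhibition against log dose.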

[10] = system: Plasmodium falciparum; assay: Antimalarial activity against chloroquine-sensitive Plasmodium falciparum 3D7 assessed as growth inhibition after 72 hrs by DAPI staining; assay type: functional, organism-based; settings: 3D7, 72 h; in short: as §2
[11] = Selectivity index, ratio of IC50 for human HEK293 cells to IC50 for chloroquine-sensitive Plasmodium falciparum 3D7; assay type: toxicity, cell-based; settings: read-out: Ratio IC50
[12] = biological target: DNA topoisomerase 2-alpha (Homo sapiens) (UniProt P11388); assay: Inhibition of topoisomerase 2 by decatenation assay
[13] = system: XRS6; assay: Cytotoxicity against Chinese hamster Xrs-6 cells; assay type: cell-based; settings: Cricetulus griseus
[14] = system: HCT-116; assay: Cytotoxicity against human HCT116 cells; assay type: functional, cell-based

Sequence of DNA topoisomerase 2-alpha (Homo sapiens) (P11388 whole entry): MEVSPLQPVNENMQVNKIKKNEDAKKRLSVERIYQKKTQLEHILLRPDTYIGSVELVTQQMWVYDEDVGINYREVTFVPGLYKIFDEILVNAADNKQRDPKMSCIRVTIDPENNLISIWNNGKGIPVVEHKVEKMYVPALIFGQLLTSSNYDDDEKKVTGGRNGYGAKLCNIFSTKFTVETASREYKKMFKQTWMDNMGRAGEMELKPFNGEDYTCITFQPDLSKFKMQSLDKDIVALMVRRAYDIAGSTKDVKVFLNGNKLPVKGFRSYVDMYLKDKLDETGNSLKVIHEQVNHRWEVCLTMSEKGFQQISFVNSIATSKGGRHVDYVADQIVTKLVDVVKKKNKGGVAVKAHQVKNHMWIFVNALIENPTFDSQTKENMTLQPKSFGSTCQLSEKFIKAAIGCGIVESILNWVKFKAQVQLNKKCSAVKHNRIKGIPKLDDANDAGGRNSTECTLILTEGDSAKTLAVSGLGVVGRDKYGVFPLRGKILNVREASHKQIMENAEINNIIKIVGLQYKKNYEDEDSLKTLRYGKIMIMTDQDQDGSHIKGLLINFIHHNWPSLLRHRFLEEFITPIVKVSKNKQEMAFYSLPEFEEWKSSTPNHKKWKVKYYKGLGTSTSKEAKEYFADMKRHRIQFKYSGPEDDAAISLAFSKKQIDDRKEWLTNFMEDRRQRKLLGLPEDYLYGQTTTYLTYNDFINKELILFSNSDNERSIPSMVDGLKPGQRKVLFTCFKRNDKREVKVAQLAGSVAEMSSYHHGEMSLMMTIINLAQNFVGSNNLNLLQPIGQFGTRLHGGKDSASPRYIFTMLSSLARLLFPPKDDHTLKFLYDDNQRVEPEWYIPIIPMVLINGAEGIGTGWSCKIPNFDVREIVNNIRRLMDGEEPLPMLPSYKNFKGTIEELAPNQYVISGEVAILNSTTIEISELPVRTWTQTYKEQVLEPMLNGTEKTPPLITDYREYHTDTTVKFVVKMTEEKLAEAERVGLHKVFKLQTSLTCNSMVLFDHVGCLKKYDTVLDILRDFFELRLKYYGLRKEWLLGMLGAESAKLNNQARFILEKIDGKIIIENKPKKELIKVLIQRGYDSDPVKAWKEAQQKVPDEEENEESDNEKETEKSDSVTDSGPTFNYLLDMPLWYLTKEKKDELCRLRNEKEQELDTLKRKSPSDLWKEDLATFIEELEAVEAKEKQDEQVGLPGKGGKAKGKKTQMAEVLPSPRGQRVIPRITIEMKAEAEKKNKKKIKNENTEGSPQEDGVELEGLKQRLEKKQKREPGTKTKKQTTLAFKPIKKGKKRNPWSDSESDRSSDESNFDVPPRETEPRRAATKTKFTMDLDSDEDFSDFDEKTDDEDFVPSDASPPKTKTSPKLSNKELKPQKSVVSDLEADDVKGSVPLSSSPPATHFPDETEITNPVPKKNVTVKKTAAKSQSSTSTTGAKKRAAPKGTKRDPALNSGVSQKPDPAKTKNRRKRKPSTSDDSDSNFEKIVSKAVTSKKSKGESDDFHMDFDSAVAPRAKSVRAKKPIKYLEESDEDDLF

Structure (SMILES): C[C@@H]1CC[C@H]2[C@@H](C)C(=O)O[C@@H]3O[C@@]4(C)CC[C@@H]1[C@]32OO4
- growth inhibition (GI) [1]: Active
- growth inhibition (GI) [2]: Active
- growth inhibition (GI) [3]: Active
- growth inhibition (GI) [4]: Active

Structure (SMILES): CCN(CC)CCCC(C)Nc1ccnc2cc(Cl)ccc12 (stereo not drawn) [CHLOROQUINE]
- Activity [5]: 35%
- ED50 [6]: 1.9 mg/kg/day

Structure (SMILES): CN1CCc2cn(C)c3c2C1=CC(=O)C3=O [DAMIRONES A]
- selectivity ratio [7]: > 333
- IC50 [8]: 0.36 µM
- IC50 [9]: > 120 µM
- IC50 [10]: 1.88 µM
- selectivity ratio [11]: > 63

Structure (SMILES): CN1CCc2c[nH]c3c2C1=CC(=O)C3=O [DAMIRONES B]
- selectivity ratio [7]: > 32
- IC50 [8]: 3.8 µM
- IC50 [9]: > 120 µM
- IC50 [10]: 12.2 µM
- selectivity ratio [11]: > 10

Structure (SMILES): Cn1cc2c3c1C(=O)C(N)=CC3=NCC2 [MAKALUVAMINE A]
- IC90 [12]: 41 µM
- IC50 [13]: 0.08 µM
- IC50 [14]: > 0.17 µM

Structure (SMILES): Cn1cc2ccnc3c2c1C(=O)C(N)=C3 [MAKALUVAMINE B]
- IC50 [13]: 0.08 µM
- IC50 [14]: > 0.17 µM

Structure (SMILES): C[N+]1=C2C=C(N)C(=O)c3[nH]cc(c32)CC1 [MAKALUVAMINE C]
- IC50 [13]: 0.08 µM
- IC50 [14]: > 0.17 µM

— ChEMBL document CHEMBL2150944, “Antimalarial activity of pyrroloiminoquinones from the Australian marine sponge Zyzzya sp” (J Med Chem, 2012)
